# Assay results taken from ChEMBL document CHEMBL5653617, “Inhibition of BRD4 attenuates tumor cell self-renewal and suppresses stem cell signaling in MYC driven medulloblastoma” (Oncotarget, 2014).
# Calls of active or inactive are those of the source.
# Experiments:
# D425 Med [1] = test: Induction of cell cycle arrest in human D425 Med cells assessed as accumulation of cells at G1 phase at 300 nM incubated for 48 hrs by flow cytometry analysis (reference value: 33.715 +/- 0.495%); type: functional
# Daoy [2] = test: Downregulation of CENPF gene expression in human Daoy cells at 300 nM by GSEA method; type: functional, cell-based
# Procedure, shortened: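 Daoy cells treated with DMSO or 300 nM drug. RNA extracted and hybridized to Affymetrix HG-ST2.0 arrays. Analysis in R/Bioconductor with gene set enrichment analysis. Regulated transcripts defined as p < 0.05, FDR < 0.05, fold change < 0.67 (down) or > 1.5 (up).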
# [3] = target: Bromodomain-containing protein 4 (Homo sapiens) (UniProt O60885); conditions: Daoy, dose 300.0 nM
# [4] = target: Bromodomain-containing protein 4 (Homo sapiens) (UniProt O60885); conditions: D283 Med, time 24-48 hrs
# D283 Med [5] = test: Antiproliferative activity in human D283 Med cells assessed as inhibition of cell growth at 300 nM by flow cytometry analysis; type: functional, cell-based
# Procedure, shortened: (§1)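 ViaCount flow cytometric cell count. Cells seeded in medium, DMSO or drug added 24 h later, cultured a further 48 h. Cells then pelleted, washed, stained with Viacount reagent and counted on a Guava cytometer. Vehicle control DMSO.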
# Medulloblastoma cell [6] = test: Induction of cell cycle arrest in patient-derived Medulloblastoma cells assessed as accumulation of cells at G1 phase at 300 nM; type: functional, cell-based; conditions: Homo sapiens
# [7] = target: Bromodomain-containing protein 4 (Homo sapiens) (UniProt O60885); conditions: D283 Med, dose 300.0 nM
# D458 Med [8] = test: Antiproliferative activity in human D458 Med cells assessed as inhibition of cell growth at 300 nM by flow cytometry analysis; type: functional, cell-based; procedure, shortened: as §1
# Daoy [9] = test: Antitumor activity against human Daoy cells xenografted in athymic nude mice assessed as reduction in tumor growth at 50 mg/kg, ip administered 5 days a week for 4 weeks and measured after 20 days; type: functional, organism-based; conditions: time 48.0 day
# Procedure, shortened: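 Daoy cells (1.0×10^7 in PBS) injected into the flank of athymic nude mice. Dosing began once tumors were palpable, at a mean of 52 days post inoculation. 50 mg/kg i.p. or DMSO vehicle given 5 days/week for 4 weeks, n=10, with tumors followed a further 20 days. Volume by caliper as π/6 × L × W × H. Body weight recorded 3 times weekly.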
# Daoy [10] = test: Antiproliferative activity in human Daoy cells assessed as inhibition of cell growth at 300 nM by flow cytometry analysis; type: functional, cell-based; procedure, shortened: as §1
# D458 Med [11] = test: Induction of cell cycle arrest in human D458 Med cells assessed as accumulation of cells at G1 phase at 300 nM incubated for 48 hrs by flow cytometry analysis (reference value: 35.85 +/- 1.37%); type: functional
# Daoy [12] = test: Induction of cell cycle arrest in human Daoy cells assessed as S phase cells at 300 nM incubated for 48 hrs by flow cytometry analysis (reference value: 15.39 +/- 1.73%); type: functional
# Daoy [13] = test: Antitumor activity against human Daoy cells xenografted in athymic nude mice assessed as induction of senescence at 50 mg/kg, ip measured after 5 days by beta-galactosidase staining based analysis; type: functional, organism-based; conditions: time 5.0 day
# Procedure, shortened: (§2)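 Daoy cells (1.0×10^7 in PBS) injected into the flank of athymic nude mice. Once tumors were palpable, drug given 50 mg/kg i.p. with DMSO as vehicle control. Animals were sacrificed after a 5-day treatment. Tumors were assessed by Ki67 IHC and by senescence-associated β-galactosidase staining.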
# D425 Med [14] = test: Antiproliferative activity in human D425 Med cells assessed as inhibition of cell growth at 300 nM by flow cytometry analysis; type: functional, cell-based; procedure, shortened: as §1
# Daoy [15] = test: Induction of senescence in human Daoy cells assessed as increase in p27 mRNA expression at 300 nM by RT-qPCR analysis; type: functional, cell-based
# Procedure, shortened: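 Cells treated with 300 nM drug or DMSO. p16, p21 and p27 mRNA measured by TaqMan qPCR with ΔΔCt quantitation, in triplicate.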
# Daoy [16] = test: Antiproliferative activity in human Daoy cells assessed as inhibition of cell growth measured upto 120 hrs by xCELLigence system; type: functional, cell-based; conditions: dose 0.1-1 µM
# Procedure, shortened: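 Real-time impedance growth monitoring (xCELLigence, E-Plate 96). 1000 cells/well plated, DMSO or drug at varying concentrations added 24 h later, growth recorded continuously over time.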
# D283 Med [17] = test: Induction of cell cycle arrest in human D283 Med cells assessed as G2/M phase cells at 300 nM incubated for 48 hrs by flow cytometry analysis (reference value: 55.70 +/- 1.50 %); type: functional
# [18] = target: Bromodomain-containing protein 4 (Homo sapiens) (UniProt O60885); conditions: D283 Med, dose 300.0 nM; remark: listed apart in the source
# Medulloblastoma cell [19] = test: Antitumor activity against patient-derived Medulloblastoma cells assessed as BrdU incorporation at 300 nM preincubated with compound for 7 days followed by BrdU addition and measured after 2 days by flow cytometry analysis (reference value: 33.3); type: functional, Homo sapiens; conditions: time 9 day
# [20] = target: Bromodomain-containing protein 4 (Homo sapiens) (UniProt O60885); conditions: Daoy, dose 300.0 nM; remark: listed apart in the source
# D425 Med [21] = test: Inhibition of colony formation in human D425 Med cells at 100 to 300 nM incubated for 8 to 11 days by NBT staining based methyl cellulose colony growth assay; type: functional, cell-based; conditions: dose 100-300 nM, time 8-11 day
# Procedure, shortened: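 500 cells/well suspended in DMEM with methyl cellulose (1.3% final) containing 150 or 300 nM drug or DMSO, plated in triplicate. Colonies formed over 8–11 days, then stained with NBT (1 mg/ml) for 24 h at 37 °C. Colonies of ≥50 cells counted.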
# Medulloblastoma cell [22] = test: Cytotoxicity against patient-derived Medulloblastoma cells assessed as reduction in cell viability at 300 nM by LDH assay; type: functional, cell-based; conditions: Homo sapiens
# Procedure, shortened: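 Primary tumor slices cultured as described and treated daily from day 5 with DMSO, 300 nM drug, or mitomycin C (50 ug/mL). Spent medium was collected at each change and stored at -80 °C. LDH activity was measured by kit and normalized to the mitomycin C treatment.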
# [23] = target: Bromodomain-containing protein 4 (Homo sapiens) (UniProt O60885); conditions: Daoy, dose 300.0 nM; remark: listed apart in the source
# D283 Med [24] = test: Induction of cell cycle arrest in human D283 Med cells assessed as accumulation of cells at G1 phase at 300 nM incubated for 48 hrs by flow cytometry analysis (reference value: 23.47 +/- 0.29%); type: functional
# [25] = target: Bromodomain-containing protein 4 (Homo sapiens) (UniProt O60885); conditions: D458 Med, dose 300.0 nM
# [26] = target: Bromodomain-containing protein 4 (Homo sapiens) (UniProt O60885); conditions: D283 Med, dose 300.0 nM; remark: listed apart in the source
# Daoy [27] = test: Antitumor activity against human Daoy cells xenografted in athymic nude mice assessed as inhibition of proliferation at 50 mg/kg, ip measured after 5 days by Ki67 staining based analysis; type: functional, organism-based; conditions: time 5.0 day; procedure, shortened: as §2
# [28] = target: Bromodomain-containing protein 4 (Homo sapiens) (UniProt O60885); conditions: D425 Med, dose 300.0 nM
smiles,measurement,setting,value
Cc1sc2c(c1C)C(c1ccc(Cl)cc1)=N[C@@H](CC(=O)OC(C)(C)C)c1nnc(C)n1-2,Activity,D425 Med [1],39.393%
same,Activity,Daoy [2],Active
same,inhibition,[3],Active
same,inhibition,[4],Active
same,Activity,D283 Med [5],Active
same,Activity,Medulloblastoma cell [6],Active
same,inhibition,[7],Active
same,Activity,D458 Med [8],Active
same,Activity,Daoy [9],Active
same,Activity,Daoy [10],Active
same,Activity,D458 Med [11],46.86%
same,Activity,Daoy [12],3.736%
same,Activity,Daoy [13],Active
same,Activity,D425 Med [14],Active
same,Activity,Daoy [15],Active
same,Activity,Daoy [16],Dose-Dependent Effect
same,Activity,D283 Med [17],53.216%
same,inhibition,[18],Active
same,Activity,Medulloblastoma cell [19],13.5
same,inhibition,[20],Active
same,inhibition,D425 Med [21],Active
same,Activity,Medulloblastoma cell [22],inactive
same,inhibition,[23],Active
same,Activity,D283 Med [24],30.373%
same,inhibition,[25],Active
same,inhibition,[26],Active
same,Activity,Daoy [27],Active
same,inhibition,[28],Active
